# Only some compounds are listed: those with a hit (about 3% of all), similar ones and a draw of the others.
# beta cell repl – inducers of MIN6 beta-cell proliferation, primary screen, ATP luminescence, uHTS | MIN6 cells proliferation, ATPlite luminescence, 48 h; cells starved in 0.2% serum; 100% = growth in 10% serum | proliferation, % at 10 µM | actives 0.29% (n = 330,000) | AID 2380, 2010;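 active = compounds whose signal lies at least 3.5 SD above the mean of all wells on their plate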;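 note: 0% = DMSO-treated cells in low-serum medium and 100% = 10% serum control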
# Apaf1 inhib – inhibitors of human Apaf-1 apoptosome, primary screen, biochemical, DEVD-Rh110 fluorescence, uHTS; Apoptotic protease-activating factor 1 (Homo sapiens), O14727; reconstituted apoptosome caspase-3 activity; inhibition, % at 20 µM; actives 0.71% (n = 330,000); AID 489030, 2010; active = inhibition of at least 40% at 20 µM;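 note: plate controls were DMSO wells for no effect and DEVD-CHO caspase inhibitor wells for full effect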
# Target sequence (O14727 whole entry, looked up): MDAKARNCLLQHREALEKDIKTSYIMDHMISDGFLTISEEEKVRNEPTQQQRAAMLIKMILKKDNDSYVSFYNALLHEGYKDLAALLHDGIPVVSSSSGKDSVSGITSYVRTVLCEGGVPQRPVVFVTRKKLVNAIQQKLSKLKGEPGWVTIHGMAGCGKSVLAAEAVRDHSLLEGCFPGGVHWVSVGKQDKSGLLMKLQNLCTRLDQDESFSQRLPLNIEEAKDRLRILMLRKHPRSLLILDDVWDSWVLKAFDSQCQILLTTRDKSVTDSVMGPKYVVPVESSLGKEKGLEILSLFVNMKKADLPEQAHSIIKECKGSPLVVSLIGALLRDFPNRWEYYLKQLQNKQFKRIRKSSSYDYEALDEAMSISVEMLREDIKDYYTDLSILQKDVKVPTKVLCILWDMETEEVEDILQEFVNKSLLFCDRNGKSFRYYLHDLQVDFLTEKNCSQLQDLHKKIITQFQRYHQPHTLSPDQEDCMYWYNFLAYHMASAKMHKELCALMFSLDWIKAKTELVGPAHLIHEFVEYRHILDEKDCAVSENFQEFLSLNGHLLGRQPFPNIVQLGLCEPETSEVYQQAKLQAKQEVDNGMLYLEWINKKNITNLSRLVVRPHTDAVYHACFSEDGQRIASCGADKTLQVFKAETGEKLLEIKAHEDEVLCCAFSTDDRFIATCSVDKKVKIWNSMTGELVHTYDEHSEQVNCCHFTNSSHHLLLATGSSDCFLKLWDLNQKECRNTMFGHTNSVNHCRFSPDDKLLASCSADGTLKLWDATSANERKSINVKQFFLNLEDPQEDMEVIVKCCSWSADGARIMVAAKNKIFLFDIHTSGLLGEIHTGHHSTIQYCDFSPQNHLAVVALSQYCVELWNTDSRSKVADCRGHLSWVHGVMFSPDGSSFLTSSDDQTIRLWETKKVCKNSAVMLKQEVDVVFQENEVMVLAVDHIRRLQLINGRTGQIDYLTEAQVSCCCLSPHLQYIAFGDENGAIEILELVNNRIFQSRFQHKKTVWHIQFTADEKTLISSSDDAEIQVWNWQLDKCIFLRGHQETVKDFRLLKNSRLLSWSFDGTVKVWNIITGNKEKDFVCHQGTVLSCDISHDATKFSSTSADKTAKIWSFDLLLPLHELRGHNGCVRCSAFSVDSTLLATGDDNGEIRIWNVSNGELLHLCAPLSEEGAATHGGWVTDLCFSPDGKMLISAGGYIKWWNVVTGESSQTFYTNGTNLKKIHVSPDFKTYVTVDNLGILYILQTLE
#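 Material: reconstituted apoptosome with Apaf-1, cytochrome c, caspase-9, procaspase-3, dATP. Technique: Rh110 fluorescence intensity. Buffer or medium: pH 7.5 Hepes buffer with CHAPS, BSA, DTT. Times: 30 min plus 50 min, RT.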
# hiPSC survival – enhancers of single-cell hiPSC survival, primary screen, ATPlite luminescence | 100% = ROCK inhibitor wells, 0% = DMSO | survival enhancement, % at 20 µM | actives 0.044% (n = 360,000) | AID 602274, 2012; in the data active = survival enhancement above about 18%;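 note: cells exposed to compounds for 16 hours before the ATP read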
# Granule exo inh – LAMP-1 surface exposure blockers, TALL-104 cells – cell-based, flow cytometry, MLPCN library, primary screen | inhibition, % at 10 µM | AID 651702, 2012 | TALL-104 LAMP-1 surface exposure; cells stimulated with thapsigargin and PMA | actives 0.66% (n = 360,000);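 active = inhibition above about 55%, limit read from the data; inconclusive = no clear call, values can overlap the other calls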
# MPTP inh – mitochondrial permeability transition pore inhibitors, primary screen, biochemical, isolated mouse mitochondria, absorbance. Ca2+ swelling absorbance, 30 min. inhibition, % at 10 µM. actives 1.4% (n = 360,000);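 active = inhibition of 50% or more, scaled per plate between neutral and stimulator controls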;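 note: 0% = DMSO wells given calcium and 100% = 1 mM EGTA wells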
# UBC13 inh – UBC13 polyubiquitin chain formation inhibitors, primary screen, biochemical, TR-FRET, uHTS | Ubiquitin-conjugating enzyme E2 N (Homo sapiens), P61088 | inhibition, % at 20 µM | actives 0.47% (n = 330,000) | AID 485273, 2010; in the data active = inhibition above about 45%, passing the limit was not always enough; inconclusive = no clear call, values can overlap the other calls
# Active calls of the source: *; ? = inconclusive; · = not tested or not shown; ! = not confirmed by another sample.
SMILES,beta cell repl,Apaf1 inhib,hiPSC survival,Granule exo inh,MPTP inh,UBC13 inh
CCOC(=O)c1c(-c2cc(OC)c(OC)c(OC)c2)csc1N,·,·,21*,-1,0,·
Cc1ccc(-c2nnn(CC(=O)Nc3ccc(S(=O)(=O)N4CCC(C)CC4)cc3)n2)cc1,-4,-16,-4,2,20,-4
O=[N+]([O-])c1ccc(O)c(/C=N/n2c(CO)nc3ccccc32)c1,-1,2,0,-4,11,-23
Cc1nc(/N=C\c2ccc(N(C)C)cc2)sc1C,0,1,-1,7,-2,-28
CCCCN(C(=O)CNC(=O)c1ccco1)C(C(=O)NC1CCCCC1)c1cccnc1 (configuration not stated),-2,-6,1,-2,3,0
CS(=O)(=O)c1ccc(S(=O)CC(=O)OCc2ccccc2)c([N+](=O)[O-])c1 (configuration not stated),·,·,-5,97*,2,·
C/C(=N\NC(=S)Nc1ccccc1C)c1ccc(O)cc1,-1,-11,0,0,-9,50*
CCNC(=O)C1(C)CCCN(C(=O)c2cc(-c3cccs3)oc2C)C1 (configuration not stated),·,·,-2,7,1,·
CN(CC(=O)Nc1c(Cl)cccc1Cl)C(=O)Cn1[nH]c(=O)c2ccccc2c1=O,-5,-17,0,-2,1,0
O=C(Nc1ccccc1C(=O)O)c1cc(S(=O)(=O)Nc2cccc(F)c2)ccc1Cl,-2,-4,0,-2,1,-18
CC1Cc2cc(S(=O)(=O)N3CCC(C(=O)N(C)Cc4ccco4)CC3)ccc2N1C(=O)C1CCC1 (configuration not stated),-2,10,0,8,2,-5
O=C(NCC(F)(F)F)c1ccc(S(=O)(=O)Nc2ccccc2N2CCCC2)cc1,-1,54*,14,-3,-2,-11
CC(C)C[C@@H](CN1CCCC1CN1C(=S)NC[C@@H]1Cc1ccc(O)cc1)N1C[C@H](Cc2ccc(O)cc2)N(CC2CCCCCC2)C1=S (some centres not stated),·,·,-3,56*,4,·
C#CCOCCOCCOCCNc1nc(N2CCN(C(=O)[C@H]([C@@H](C)CC)n3cc([C@@H](N)CC(C)C)nn3)CC2)nc(N2CCN(C(=O)[C@H](Cc3cc4ccccc4[nH]3)n3cc([C@@H](N)C(C)CC)nn3)CC2)n1 (some centres not stated),2,30,·,·,·,81*
COc1cccc(CN2CCNC(=O)C2CC(=O)NCCN2CCCCC2=O)c1 (configuration not stated),1,-6,0,7,-1,5
O=[N+]([O-])c1cccc(S(=O)(=O)N2CCN(c3ccccn3)CC2)c1,-3,1,0,10,0,-7
CCOC(=O)c1ccc(NC(=O)c2nc(S(=O)(=O)Cc3ccccc3)ncc2Cl)cc1,-7,8,20*,46,-5,8
COc1cc(OC)c(C2CC(=O)N3CN(C)CSC3=C2C#N)cc1OC (configuration not stated),1,14,1,-2,0,-7
CCN(CC)C(=O)CSc1nc2ccc(NC(=O)CSc3nnc(COc4ccccc4C)n3C)cc2s1,-2,16,-1,2,-2,5
O=C(Nc1cccc(Cl)c1)Nc1cccc(C(=O)O)c1,-2,-5,0,-4,5,-11
CCCc1cc(C(=O)NNC(=S)NC2CCCCC2)cs1,-4,-6,0,-6,1,-9
CC(=O)Nc1ccc(S(=O)(=O)N2CCN(c3cc4c(cc3[N+](=O)[O-])n(C)c(=O)n4C)CC2)cc1,-2,-13,-2,-3,4,-32
CC(=O)N(C1=C(O)c2ccccc2C(=O)C1=O)C1CCCCC1,-2,6,0,-2,-2,-41
COc1ccc(N(C(=O)C(C)C)S(=O)(=O)c2ccc3ccccc3c2)cc1,-4,6,0,8,0,3
CCN(CC)CCn1c(SCC(=O)Nc2cccc(OC)c2)nc2c(sc3ccccc32)c1=O,-6,17,-1,69*,10,13
SMILES,beta cell repl,Apaf1 inhib,hiPSC survival,Granule exo inh,MPTP inh,UBC13 inh
COc1ccc(NC(=O)c2cc(-c3ccc(C)o3)nc3ccccc23)cc1OC,-3,9,-1,64*,-2,-16
O=C(c1ccc(F)cc1)[C@@H]1[C@@H](C(=O)c2ccccc2)[C@@]2(C(=O)Nc3ccccc32)[C@H]2c3ccccc3C=CN12,0,73*,·,·,·,-19
Cc1ccc(-c2csc3nc4c5ccccc5c(NCCCN5CCOCC5)nn4c(=O)c23)cc1,-6,13,·,·,·,56*
CC(=O)c1cccc(NC(=S)NCCc2ccc(F)cc2)c1,-4,13,0,10,9,-5
Cc1ccc(NS(=O)(=O)c2ccc3c(c2)CC(=O)N3)c(C)c1,-3,2,31*,2,34,4
Cn1c(CNC(=O)CCNC(=O)c2cccc(Br)c2)cc(=O)n(C)c1=O,10,-5,0,3,0,1
CCN1/C(=C/c2ccc3cc(C)ccc3[n+]2C)Sc2ccc3sccc3c21,·,·,-5,62*,34,·
CCNc1ccc(Br)cc(C(=O)/C=C/c2c(Cl)cccc2Cl)c1=O,-6,33,0,78*,21,-26
C=CCOC(=O)C1=C(C)NC(=S)NC1/C=C/c1ccccc1 (configuration not stated),-7,15,0,66*,-3,-9
CCOc1cc2c(c3c1C(c1ccccc1)N(S(=O)(=O)c1ccc(C)cc1)C3)C(=O)C=CC2=O (configuration not stated),·,·,-1,74*,-4,·
Cc1cccc(Cc2c(C)nc3c(C(=O)NCc4ccco4)cnn3c2C)c1,-4,15,19*,37,2,29
COc1ccccc1NS(=O)(=O)c1cccc(C(=O)N2CCN(C/C=C/c3ccccc3)CC2)c1,-2,46*,0,-1,0,24
Cc1ccc(S(=O)(=O)N(C)C)cc1NC(=O)Nc1ccccc1F,-2,-22,0,-4,6,-7
NS(=O)(=O)c1ccc2nc(-c3ccccc3)c(-c3ccccc3)nc2c1,0,12,0,8,-2,0
COc1ccc(Cl)cc1NC(=O)c1noc2c1CCCC2,7.6*,-12,0,-4,2,20
CCCc1nc(SCC(=O)Nc2ccccc2)c2c(=O)n(C)c(=O)n(C)c2n1,-1,-1,-1,8,-2,5
CN(C)c1ccc(/C=C2/C[N+](C)(C)C/C(=C/c3ccc(N(C)C)cc3)C2=O)cc1,·,·,-4,-4,40,·
CCN1C(c2ccccc2)=C(c2ccccc2)S/C1=C/C=C1\SC(=S)N(C)C1=O,·,·,0,59*,8,·

# Bioassay records: PubChem, several laboratories
